# Measurements from ChEMBL document CHEMBL1126043, “Novel thiazolidine-2,4-diones as potent euglycemic agents” (1992).
# Columns and labels:
# Type in all cases: functional
# Mus musculus [1] = test: In vivo euglycemic activity (administered by oral gavage) in C57/6J-ob/ob mice by normalization of blood glucose levels at a dose of 10 mg/kg.
# Procedure, shortened: (§1)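 Mice bled from retro-orbital sinus into tubes with 2% sodium heparin for baseline glucose, then dosed by oral gavage once daily for 4 days in 0.25% (w/v) methylcellulose in water, no pH adjustment (0.1 mL per 20 g). Bled 24 h after fourth dose. Samples centrifuged 2 min at 10000g. Plasma glucose measured by hexokinase UV method. Results scaled to vehicle (0%) and ciglitazone 50 mg/kg (100%).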
# Mus musculus [2] = test: In vivo euglycemic activity (administered by oral gavage) in C57/6J-ob/ob mice by normalization of blood glucose levels at a dose of 1 mg/kg.; procedure, shortened: as §1
# Mus musculus [3] = test: In vivo euglycemic activity (administered by oral gavage) in C57/6J-ob/ob mice measured by normalization of blood glucose levels at a dose of 5 mg/kg.
Structure (SMILES),Normalization (Mus musculus [1]) [%],Normalization (Mus musculus [2]) [%],Normalization (Mus musculus [3]) [%]
O=C1NC(=O)C(Cc2ccc(C(O)CCc3ccccn3)cc2)S1 (centres undefined),13,–,–
O=C1NC(=O)C(Cc2ccc(C(=O)/C=C/c3nc4ccccc4s3)cc2)S1 (centres undefined),0,–,–
COc1ccc(-c2nc(CCC(=O)c3ccc(/C=C4\SC(=O)NC4=O)cc3)c(C)o2)cc1,–,62,–
O=C1NC(=O)C(Cc2ccc(C(=O)/C=C/c3ccccc3Cl)cc2)S1 (centres undefined),44,–,65
Cc1oc(-c2ccccc2)nc1CN(C(=O)c1ccc(CC2SC(=O)NC2=O)cc1)c1ccccc1 (centres undefined),–,–,23
CCN(C(=O)Cc1nc(-c2ccccc2)oc1C)c1ccc(CC2SC(=O)NC2=O)cc1 (centres undefined),–,–,25
O=C1NC(=O)C(Cc2ccc(C(=O)/C=C/c3ccco3)cc2)S1 (centres undefined),65,–,–
Cc1ccc(-c2nc(CCC(=O)c3ccc(/C=C4\SC(=O)NC4=O)cc3)co2)cc1,–,53,–
Cc1oc(-c2ccco2)nc1CCC(=O)c1ccc(CC2SC(=O)NC2=O)cc1 (centres undefined),–,61,–
COc1ccc(CCC(=O)c2ccc(CC3SC(=O)NC3=O)cc2)cc1 (centres undefined),50,–,–
Cc1oc(-c2ccco2)nc1CCC(=O)c1ccc(/C=C2\SC(=O)NC2=O)cc1,–,55,–
COc1ccc(/C=C/C(=O)c2ccc(CC3SC(=O)NC3=O)cc2)cc1 (centres undefined),68,–,0
Cc1oc(-c2ccc3ccccc3c2)nc1CCC(=O)c1ccc(CC2SC(=O)NC2=O)cc1 (centres undefined),–,39,–
O=C1NC(=O)C(Cc2ccc(C(=O)/C=C/c3ccc(Br)cc3)cc2)S1 (centres undefined),28,–,–
O=C1NC(=O)C(Cc2ccc(C(=O)/C=C/c3ccccc3Cc3ccccc3)cc2)S1 (centres undefined),56,–,–
O=C1NC(=O)C(Cc2ccc(C(=O)CCc3ccc(OCc4ccccc4)cc3)cc2)S1 (centres undefined),45,–,–
O=C1NC(=O)C(Cc2ccc(C(O)CCc3ccccc3)cc2)S1 (centres undefined),89,–,47
O=C1NC(=O)C(Cc2ccc(C(=O)CCCc3ccccc3)cc2)S1 (centres undefined),26,–,–

Structure (SMILES),Normalization (Mus musculus [1]) [%],Normalization (Mus musculus [2]) [%],Normalization (Mus musculus [3]) [%]
CCOC(=O)c1ccc(/C=C/C(=O)c2ccc(CC3SC(=O)NC3=O)cc2)cc1 (centres undefined),4,–,–
Cc1oc(-c2ccccc2)nc1CN(C)S(=O)(=O)c1ccc(CC2SC(=O)NC2=O)cc1 (centres undefined),–,–,9
CO/N=C(\CCc1nc(-c2ccccc2)oc1C)c1ccc(CC2SC(=O)NC2=O)cc1 (centres undefined),–,0,100
O=C1NC(=O)C(Cc2ccc(C(=O)CCc3ccc(-c4ccccc4)cc3)cc2)S1 (centres undefined),71,–,54
O=C1NC(=O)C(Cc2ccc(C(=O)/C=C/c3ccccc3C(F)(F)F)cc2)S1 (centres undefined),57,–,39
CCc1ccc(CCC(=O)c2ccc(CC3SC(=O)NC3=O)cc2)nc1 (centres undefined),41,–,0
O=C1NC(=O)C(Cc2ccc(C(=O)/C=C/c3cccc(Cl)c3)cc2)S1 (centres undefined),4,–,–
CN(C)c1ccc(/C=C/C(=O)c2ccc(CC3SC(=O)NC3=O)cc2)cc1 (centres undefined),17,–,–
Cc1oc(-c2ccc(O)cc2)nc1CCC(=O)c1ccc(CC2SC(=O)NC2=O)cc1 (centres undefined),–,0,–
Cc1oc(-c2ccccc2)nc1CC/C(=N\OCc1ccccc1)c1ccc(CC2SC(=O)NC2=O)cc1 (centres undefined),–,–,17
Cc1oc(-c2ccccc2)nc1CC(=O)N(C)c1ccc(CC2SC(=O)NC2=O)cc1 (centres undefined),–,–,9
Cc1oc(-c2ccccc2)nc1CNS(=O)(=O)c1ccc(CC2SC(=O)NC2=O)cc1 (centres undefined),–,–,0
COc1ccccc1CCC(=O)c1ccc(CC2SC(=O)NC2=O)cc1 (centres undefined),0,–,–
O=C1NC(=O)C(Cc2ccc(C(=O)Cc3ccccc3)cc2)S1 (centres undefined),0,–,–
O=C1NC(=O)C(Cc2ccc(C(=O)CCc3ccco3)cc2)S1 (centres undefined),24,–,–
Cc1ccccc1/C=C/C(=O)c1ccc(CC2SC(=O)NC2=O)cc1 (centres undefined),21,–,–
Cc1oc(-c2cccs2)nc1CCC(=O)c1ccc(/C=C2\SC(=O)NC2=O)cc1,–,100,–
Cc1oc(-c2ccccc2)nc1/C=C/C(=O)c1ccc(CC2SC(=O)NC2=O)cc1 (centres undefined),59,–,100
